Experimental data as given in ChEMBL document CHEMBL1137679, “Synthesis and antibacterial activity of some new 2,3-dimethoxy-3-hydroxy-2-(1-phenyl-3-aryl-4-pyrazolyl)chromanones” (2009).
≈ marks a conversion by molar mass, not a printed value. Calls of active or inactive are those of the source. The calls are words filed in the database; no cut-off is given here.

How the values were obtained:
Type in all cases: functional
[1] = system: Bacillus pumilus; assay: Antimicrobial activity against Bacillus pumilus MTCC 1456 at 1 mg/ml after 24 hrs by agar diffusion assay; settings: for zone of inhibition at 1000 µg/mL: MTCC 1456, 24 h, read-out: DIZ
How it was run: (§1)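 Agar well diffusion. 24-h cultures adjusted to 0.5 McFarland (1.5 × 10⁸ CFU/ml), mixed into molten cooled Mueller-Hinton agar (pH 7.4) and poured. 6 mm wells punched, each loaded with 50 µl of 1 mg/ml DMSO solution. DMSO as negative control, antibiotics as positive controls. Plates incubated 35 °C for 24 h. Mean of three replicates.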

[2] = system: Pseudomonas aeruginosa; assay: Antimicrobial activity against Pseudomonas aeruginosa MTCC 3541 at 1 mg/ml after 24 hrs by agar diffusion assay; settings: for zone of inhibition at 1000 µg/mL: MTCC 3541, 24 h, read-out: DIZ; how it was run: as §1
[3] = system: Pseudomonas aeruginosa; assay: Antimicrobial activity against Pseudomonas aeruginosa MTCC 3541 after 24 hrs by agar dilution assay; settings: MTCC 3541, 24 h
How it was run: (§2)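 Agar dilution MIC following NCCLS. Cultures streaked on soyabean casein digest agar overnight at 37 °C, suspended to 0.5 McFarland, then diluted 10-fold (1.2 × 10⁷ CFU/ml). DMSO stocks diluted and added to molten Mueller-Hinton agar, final concentrations 64 down to 0.12 by twofold steps. Plates surface-inoculated, incubated 35 °C for 24 h. MIC is lowest concentration with no visible growth.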

[4] = system: Bacillus pumilus; assay: Antimicrobial activity against Bacillus pumilus MTCC 1456 after 24 hrs by agar dilution assay; settings: MTCC 1456, 24 h; how it was run: as §2
[5] = system: Staphylococcus aureus; assay: Antimicrobial activity against Staphylococcus aureus MTCC 3160 after 24 hrs by agar dilution assay; settings: MTCC 3160, 24 h; how it was run: as §2
[6] = system: Staphylococcus epidermidis; assay: Antimicrobial activity against Staphylococcus epidermidis MTCC 2639 after 24 hrs by agar dilution assay; settings: MTCC 2639, 24 h; how it was run: as §2
[7] = system: Staphylococcus aureus; assay: Antimicrobial activity against Staphylococcus aureus MTCC 3160 at 1 mg/ml after 24 hrs by agar diffusion assay; settings: MTCC 3160, 24 h, read-out: DIZ; how it was run: as §1
[8] = system: Salmonella enterica subsp. enterica serovar Typhi str. CT18; assay: Antimicrobial activity against Salmonella typhi MTCC 733 at 1 mg/ml after 24 hrs by agar diffusion assay; settings: for zone of inhibition at 1000 µg/mL: MTCC 733, 24 h, read-out: DIZ
How it was run: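 Well diffusion in MHA (pH 7.4) seeded with 24-h culture adjusted to 0.5 McFarland (1.5 × 10⁸ CFU/ml). Wells of 6 mm received 50 µl of 1 mg/ml DMSO solution; DMSO served as negative control. Incubated 35 °C, 24 h. Mean of three replicates.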

[9] = system: Staphylococcus epidermidis; assay: Antimicrobial activity against Staphylococcus epidermidis MTCC 2639 at 1 mg/ml after 24 hrs by agar diffusion assay; settings: for zone of inhibition at 1000 µg/mL: MTCC 2639, 24 h, read-out: DIZ; how it was run: as §1
[10] = system: Salmonella enterica subsp. enterica serovar Typhi str. CT18; assay: Antimicrobial activity against Salmonella typhi MTCC 733 after 24 hrs by agar dilution assay; settings: MTCC 733, 24 h

| Compound | zone of inhibition at 1000 µg/mL [1] | zone of inhibition at 1000 µg/mL [2] | MIC [3] | MIC [4] | MIC [5] | MIC [6] | zone of inhibition at 1000 µg/mL [7] | zone of inhibition at 1000 µg/mL [8] | zone of inhibition at 1000 µg/mL [9] | MIC [10] | diameter of the inhibition zone (DIZ) [1] | diameter of the inhibition zone (DIZ) [2] | diameter of the inhibition zone (DIZ) [8] | diameter of the inhibition zone (DIZ) [9] |
| --- | --- | --- | --- | --- | --- | --- | --- | --- | --- | --- | --- | --- | --- | --- |
| COC1(O)C(=O)c2ccccc2OC1(OC)c1cn(-c2ccccc2)nc1-c1ccc([N+](=O)[O-])cc1 (centres undefined) | 15.8 mm | 16.6 mm | 16 µg/mL (≈ 32.8 µM) | 32 µg/mL (≈ 65.6 µM) | 2 µg/mL (≈ 4.1 µM) | 8 µg/mL (≈ 16.4 µM) | 26 mm | 20.6 mm | 18.5 mm | 8 µg/mL (≈ 16.4 µM) |  |  |  |  |
| CC(=O)NC[C@H]1CN(c2ccc(N3CCOCC3)c(F)c2)C(=O)O1 [LINEZOLID] |  |  | < 16 µg/mL | 4 µg/mL (≈ 11.9 µM) |  | < 16 µg/mL |  |  |  | 8 µg/mL (≈ 23.7 µM) |  |  |  |  |
| COC1(O)C(=O)c2ccccc2OC1(OC)c1cn(-c2ccccc2)nc1-c1ccccc1 (centres undefined) |  |  | > 64 µg/mL | > 64 µg/mL | 16 µg/mL (≈ 36.2 µM) | > 64 µg/mL | 18.1 mm |  |  | > 64 µg/mL | inactive | inactive | inactive | inactive |
| COC1(O)C(=O)c2ccccc2OC1(OC)c1cn(-c2ccccc2)nc1-c1ccc(F)cc1 (centres undefined) | 10.1 mm | 22.2 mm | 8 µg/mL (≈ 17.4 µM) | 64 µg/mL (≈ 139 µM) | 4 µg/mL (≈ 8.69 µM) | 64 µg/mL (≈ 139 µM) | 23 mm | 18.2 mm | 12.1 mm | 8 µg/mL (≈ 17.4 µM) |  |  |  |  |
| COc1ccc(-c2nn(-c3ccccc3)cc2C2(OC)Oc3ccccc3C(=O)C2(O)OC)cc1 (centres undefined) |  |  | > 64 µg/mL | > 64 µg/mL | 16 µg/mL (≈ 33.9 µM) | > 64 µg/mL | 18 mm |  |  | > 64 µg/mL | inactive | inactive | inactive | inactive |
| COC1(O)C(=O)c2ccccc2OC1(OC)c1cn(-c2ccccc2)nc1-c1ccc(Br)cc1 (centres undefined) |  |  | > 64 µg/mL | > 64 µg/mL | 64 µg/mL (≈ 123 µM) | > 64 µg/mL | 10.3 mm |  |  | > 64 µg/mL | inactive | inactive | inactive | inactive |
| N[C@@H](C(=O)N[C@@H]1C(=O)N2C(C(=O)O)=C(Cl)CS[C@H]12)c1ccccc1 [CEFACLOR ANHYDROUS] |  |  | < 16 µg/mL | 8 µg/mL (≈ 21.8 µM) | 2 µg/mL (≈ 5.44 µM) | 2 µg/mL (≈ 5.44 µM) |  |  |  | 8 µg/mL (≈ 21.8 µM) |  |  |  |  |
| COC1(O)C(=O)c2ccccc2OC1(OC)c1cn(-c2ccccc2)nc1-c1ccc(C)cc1 (centres undefined) |  |  | > 64 µg/mL | > 64 µg/mL | 32 µg/mL (≈ 70.1 µM) | 64 µg/mL (≈ 140 µM) | 16.1 mm |  | 12.6 mm | > 64 µg/mL | inactive | inactive | inactive |  |
| CO/N=C(\C(=O)N[C@@H]1C(=O)N2C(C(=O)OC(C)OC(C)=O)=C(COC(N)=O)CS[C@H]12)c1ccco1 (some centres undefined) [CEFUROXIME AXETIL] |  |  | > 16 µg/mL | > 16 µg/mL | 8 µg/mL (≈ 15.7 µM) | 8 µg/mL (≈ 15.7 µM) |  |  |  | 8 µg/mL (≈ 15.7 µM) |  |  |  |  |
| COC1(O)C(=O)c2ccccc2OC1(OC)c1cn(-c2ccccc2)nc1-c1ccc(Cl)cc1 (centres undefined) |  | 14.7 mm | 32 µg/mL (≈ 67.1 µM) | > 64 µg/mL | 8 µg/mL (≈ 16.8 µM) | 16 µg/mL (≈ 33.5 µM) | 20.4 mm |  | 16.7 mm | > 64 µg/mL | inactive |  | inactive |  |
